In ChEMBL document CHEMBL1146303, “Spirodiketopiperazine-based CCR5 antagonists: Lead optimization from biologically active metabolite” (Bioorg Med Chem Lett, 2007):
pIC50: −log10 of the molar value.

What was measured:
[1] = molecular target: T1, C-C chemokine receptor type 5 (Homo sapiens, UniProt P51681); assay: Displacement of [125I]MIP1-alpha from human CCR5 expressed in CHO cells; assay type: cell-based
[2] = molecular target: T1, C-C chemokine receptor type 5; assay: Antagonist activity at human CCR5 expressed in CHO cells assessed as inhibition of MIP-1-alpha-stimulated calcium mobilization; assay type: functional, cell-based
In short: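 Cells expressing human CCR5 (hCCR5/CHO) were stimulated with MIP-1α, and the rise in intracellular calcium was measured. Potency is reported as an IC50 for inhibition of the calcium response.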

Cytochrome P450 3A4 = Cytochrome P450 3A4 (Homo sapiens, UniProt P08684); assay: Inhibition of CYP3A4; assay type: ADME
Cytochrome P450 3A4, sequence (P08684 whole entry): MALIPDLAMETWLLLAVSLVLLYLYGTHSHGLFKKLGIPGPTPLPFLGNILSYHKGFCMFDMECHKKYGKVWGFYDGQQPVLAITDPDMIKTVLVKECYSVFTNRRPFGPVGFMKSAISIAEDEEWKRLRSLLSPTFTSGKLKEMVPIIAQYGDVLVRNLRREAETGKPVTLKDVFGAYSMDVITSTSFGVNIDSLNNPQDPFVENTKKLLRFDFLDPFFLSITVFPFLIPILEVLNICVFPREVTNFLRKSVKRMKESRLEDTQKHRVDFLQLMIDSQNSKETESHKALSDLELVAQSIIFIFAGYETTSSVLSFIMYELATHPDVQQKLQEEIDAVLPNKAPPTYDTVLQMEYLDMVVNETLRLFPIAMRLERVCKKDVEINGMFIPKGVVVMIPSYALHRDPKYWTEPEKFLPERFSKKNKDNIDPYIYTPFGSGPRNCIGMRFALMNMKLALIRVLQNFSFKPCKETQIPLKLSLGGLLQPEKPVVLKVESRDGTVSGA

[3] = test system: Human immunodeficiency virus 1; assay: Anti-infective activity against HIV1 BAL in MAGI CCR5+ cells; assay type: functional, organism-based; details: Human immunodeficiency virus 1, BAL
[4] = Aqueous solubility at pH 6.8; assay type: physicochemical
[5] = test system: Human immunodeficiency virus; assay: Antiviral activity against HIV; assay type: functional, organism-based; details: Human immunodeficiency virus 1
[6] = Bioavailability in rat; assay type: ADME, organism-based; details: in vivo

T1 sequence (P51681 whole entry): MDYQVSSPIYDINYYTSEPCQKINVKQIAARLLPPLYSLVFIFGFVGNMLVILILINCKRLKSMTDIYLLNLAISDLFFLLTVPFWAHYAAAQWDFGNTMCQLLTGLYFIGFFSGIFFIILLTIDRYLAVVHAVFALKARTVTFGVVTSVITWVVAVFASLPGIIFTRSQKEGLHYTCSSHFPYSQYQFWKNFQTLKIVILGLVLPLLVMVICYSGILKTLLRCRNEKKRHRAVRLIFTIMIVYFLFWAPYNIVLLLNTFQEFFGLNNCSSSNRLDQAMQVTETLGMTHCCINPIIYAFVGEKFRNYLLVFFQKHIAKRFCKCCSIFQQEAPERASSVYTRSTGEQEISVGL

## CCCCN1C(=O)C(CC(C)(C)O)NC(=O)C12CCN(Cc1ccc(Oc3ccccc3)cc1)CC2 (stereo not drawn)
[1]
  pIC50: 7.55
[2]
  pIC50: 7.10

## CCCCN1C(=O)[C@@H](CC(C)C)NC(=O)C12CCN(Cc1ccc(Oc3ccccc3)cc1)CC2
[1]
  pIC50: 7.54
[2]
  pIC50: 6.89

## CCCCN1C(=O)C(CC2CCCCC2)NC(=O)C12CCN(Cc1ccc(Oc3ccccc3)cc1)CC2.Cl (stereo not drawn)
Cytochrome P450 3A4
  pIC50: 5.03
[3]
  pIC50: 6.47
[4]
  solubility: < 0.2 µg/mL
[5]
  pIC50: 7.51
[2]
  pIC50: 7.55

## CCCCN1C(=O)[C@H]([C@H](O)C(C)C)NC(=O)C12CCN(Cc1ccc(Oc3ccccc3)cc1)CC2
[1]
  pIC50: 7.17
[2]
  pIC50: 6.40

## CCCCN1C(=O)[C@@H]([C@H](O)C2CCCCC2)NC(=O)C12CCN(Cc1ccc(Oc3ccccc3)cc1)CC2.Cl
[3]
  pIC50: 8.22
[4]
  solubility: 2.7 µg/mL
[6]
  bioavailability: < 1%
[5]
  pIC50: 9.22

## CCCCN1C(=O)C(CC(C)C)NC(=O)C12CCN(Cc1ccc(Oc3ccccc3)cc1)CC2.Cl (stereo not drawn)
[6]
  bioavailability: 1.3%
[1]
  pIC50: 8.08
[5]
  IC90: 676 nM
[2]
  pIC50: 7.03

## CCCCN1C(=O)[C@H](CC(C)C)NC(=O)C12CCN(Cc1ccc(Oc3ccccc3)cc1)CC2
[1]
  pIC50: 7.96
[2]
  pIC50: 7.08

## CCCCN1C(=O)[C@@H]([C@@H](O)C(C)C)NC(=O)C12CCN(Cc1ccc(Oc3ccccc3)cc1)CC2
[1]
  pIC50: 7.62
[2]
  pIC50: 6.68

## CCCCN1C(=O)[C@H]([C@@H](O)C(C)C)NC(=O)C12CCN(Cc1ccc(Oc3ccccc3)cc1)CC2
[1]
  pIC50: 7.28
[2]
  pIC50: 6.82

## CCCCN1C(=O)[C@@H]([C@H](O)C(C)C)NC(=O)C12CCN(Cc1ccc(Oc3ccccc3)cc1)CC2.Cl
[6]
  bioavailability: < 1%
[1]
  pIC50: 8.46
[2]
  pIC50: 7.48
